# Measured values pooled from the literature.
# Each line is one published result; the experiments were not run side by side.
SMILES,target or system,assay,test system,setting,endpoint,value
Cc1ncc([N+](=O)[O-])n1CCO,Clostridioides difficile,microbial growth,,,MIC90,0.25 µg/mL
CCN(CCO)CCCC(C)Nc1ccnc2cc(Cl)ccc12 (stereo not drawn),Severe acute respiratory syndrome coronavirus 2,"viral replication, inhibitor",A549-ACE2,,IC50,871 nM
O=C(O[C@@H]1Cc2c(O)cc(O)cc2O[C@@H]1c1cc(O)c(O)c(O)c1)c1cc(O)c(O)c(O)c1,Severe acute respiratory syndrome coronavirus 2,cytopathic effect,Vero C1008,0.7812 µM,inhibition,0%
OC(CCN1CCCCC1)(c1ccccc1)C1CCCCC1 (stereo not drawn),Severe acute respiratory syndrome coronavirus 2,viral replication,A549-ACE2,,IC50,3160 nM
CCC(CC)COC(=O)[C@H](C)N[P@](=O)(OC[C@H]1O[C@@](C#N)(c2ccc3c(N)ncnn23)[C@H](O)[C@@H]1O)Oc1ccccc1,Severe acute respiratory syndrome coronavirus 2,viral replication,Vero,10 µM,inhibition,98%
CCCN1CCC=C(c2cc(-c3ccc(C)cc3)no2)C1,Severe acute respiratory syndrome coronavirus 2,"viral replication, inhibitor",A549-ACE2,,IC50,2880 nM
Cc1ccc(NC(=O)c2cc3c(=O)n4cccc(C)c4nc3n2C)cc1Cl,Severe acute respiratory syndrome coronavirus 2,viral replication,Vero,10 µM,inhibition,94.8%
CC(C)=CCc1c(O)ccc(C(=O)/C=C/c2ccc(O)cc2)c1O,Severe acute respiratory syndrome coronavirus 2,"cytopathic effect, inhibitor",Vero C1008,3.125 µM,inhibition,0%
CCc1ccc(NC(=O)c2cc3c(=O)n4ccccc4nc3n2C)cc1,Severe acute respiratory syndrome coronavirus 2,viral replication,Vero,10 µM,inhibition,95%
COc1cc2c(cc1OC)CN(CCc1ccc(NC(=O)c3cc(OC)c(OC)cc3NC(=O)c3cnc4ccccc4c3)cc1)CC2,Severe acute respiratory syndrome coronavirus 2,"viral replication, inhibitor",A549-ACE2,,IC50,1480 nM
C=C[C@@](C)(/C=C/c1ccc(O)cc1)CCC=C(C)C,Severe acute respiratory syndrome coronavirus 2,cytopathic effect,Vero C1008,6.25 µM,inhibition,0%
[O-][N+]1=C(c2ccc(Cl)cc2)C2=NCCN2c2ccccc21,Clostridioides difficile,microbial growth,,,MIC50,0.25 µg/mL
CC(=O)[C@H]1CC[C@H]2[C@@H]3CCC4=CC(=O)CC[C@]4(C)[C@H]3CC[C@]12C,Severe acute respiratory syndrome coronavirus 2,viral replication,Vero C1008,,IC50,9330 nM
Cc1cccn2c(=O)c3cc(C(=O)Nc4ccc(N(C)C)cc4)n(C)c3nc12,Severe acute respiratory syndrome coronavirus 2,viral replication,Vero,1 µM,inhibition,80%
N#C[C@]1(CO)O[C@@H](n2cnc3c(N)ncnc32)C[C@@H]1O,Hepatitis B virus,"viral replication, qPCR",HepG2.2.15,14 days,IC50,66 nM
CN1CCN(CCc2ccc(Cl)c(Cl)c2)CC1,Severe acute respiratory syndrome coronavirus 2,"viral replication, inhibitor",A549-ACE2,,IC50,2510 nM
O=C(/C=C/c1ccc(O)c(O)c1/C=C/c1ccc(O)c(O)c1)O[C@H](Cc1ccc(O)c(O)c1)C(=O)O,Severe acute respiratory syndrome coronavirus 2,"cytopathic effect, inhibitor",Vero C1008,12.5 µM,inhibition,0%
O=[N+]([O-])c1ccc(C2=[N+]([O-])c3ccccc3N3CCN=C23)cc1,Clostridioides difficile,microbial growth,,,MIC50,≤ 0.06 µg/mL
CC(C)OC(=O)[C@H](C)N[P@](=O)(CO[C@H](C)Cn1cnc2c(N)ncnc21)Oc1ccccc1,Hepatitis B virus,viral replication,HepG2.2.15,14 days,IC50,50 nM
C=CCNC1=C2C[C@@H](C)C[C@H](OC)[C@H](O)[C@@H](C)/C=C(\C)[C@H](OC(N)=O)[C@@H](OC)/C=C\C=C(/C)C(=O)NC(=C(c3ccccc3)C1=O)C2=O,ARPE-19,"cell growth or viability, MTT",,,IC50,> 20000 nM
CC(=O)c1cccc(NC(=O)c2cc3c(=O)n4ccccc4nc3n2C)c1,Severe acute respiratory syndrome coronavirus 2,viral replication,Vero,0.1 µM,inhibition,77%
CC(C)(C)[C@]1(O)CCN2C[C@H]3c4ccccc4CCc4cccc(c43)[C@@H]2C1,Severe acute respiratory syndrome coronavirus 2,"viral replication, inhibitor",A549-ACE2,,IC50,9120 nM
Cn1c(C(=O)Nc2ccc(Cl)cc2)cc2c(=O)n3ccccc3nc21,Severe acute respiratory syndrome coronavirus 2,viral replication,Vero,10 nM,inhibition,8%
CN(Cc1cc(Br)cc(Br)c1N)C1CCCCC1,Severe acute respiratory syndrome coronavirus 2,"viral replication, inhibitor",A549-ACE2,,IC50,1320 nM
Cc1cc(NC(=O)c2cc3c(=O)n4cccc(C)c4nc3n2C)ccc1Br,Severe acute respiratory syndrome coronavirus 2,viral replication,Vero,0.1 µM,inhibition,37.8%
C[C@H]1COCCN1c1nc(NCc2cccnc2C(F)(F)F)c2cccnc2n1,Clostridioides difficile,"microbial growth, broth dilution",R20291,,MIC,64 µg/mL
COc1ccc(C[C@@H]2c3cc(Oc4cc(C[C@@H]5c6cc(O)c(OC)cc6CCN5C)ccc4O)c(OC)cc3CCN2C)cc1,Severe acute respiratory syndrome coronavirus 2,cytopathic effect,Vero C1008,1.562 µM,inhibition,0%
